According to PubChem BioAssay AID2247 (Johns Hopkins Ion Channel Center, 2010):
The campaign covered roughly 300,000 compounds. About 1,200 (0.4%) were called active.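 Rule for the calls: active = B-score over 3 SD under the library average, no early fluorescence shift, positive overall ratio signal; inactive = the rest.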 Only a selection was taken, and actives are over-represented in it overall.

Target: Short transient receptor potential channel 4 (Mus musculus) (UniProt Q9QUQ5)
Assay: blockers of DAMGO-evoked TRPC4 calcium flux – Fluo4 calcium, HEK293 TRPC4beta/mu-opioid cells, primary screen (AID 2247)
Conditions: at 10 µM; active compounds read low
Procedure, shortened: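 Material: HEK293 cells with stable TRPC4beta plus mu-opioid receptor expression / Probe or stimulus: DAMGO in two steps, submaximal then maximal / Compound: single concentration per test compound / Technique: kinetic Fluo4 fluorescence imaging of calcium influx / Read-out: per-well B score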

Chain of Short transient receptor potential channel 4 (Mus musculus) (Q9QUQ5 whole entry, looked up): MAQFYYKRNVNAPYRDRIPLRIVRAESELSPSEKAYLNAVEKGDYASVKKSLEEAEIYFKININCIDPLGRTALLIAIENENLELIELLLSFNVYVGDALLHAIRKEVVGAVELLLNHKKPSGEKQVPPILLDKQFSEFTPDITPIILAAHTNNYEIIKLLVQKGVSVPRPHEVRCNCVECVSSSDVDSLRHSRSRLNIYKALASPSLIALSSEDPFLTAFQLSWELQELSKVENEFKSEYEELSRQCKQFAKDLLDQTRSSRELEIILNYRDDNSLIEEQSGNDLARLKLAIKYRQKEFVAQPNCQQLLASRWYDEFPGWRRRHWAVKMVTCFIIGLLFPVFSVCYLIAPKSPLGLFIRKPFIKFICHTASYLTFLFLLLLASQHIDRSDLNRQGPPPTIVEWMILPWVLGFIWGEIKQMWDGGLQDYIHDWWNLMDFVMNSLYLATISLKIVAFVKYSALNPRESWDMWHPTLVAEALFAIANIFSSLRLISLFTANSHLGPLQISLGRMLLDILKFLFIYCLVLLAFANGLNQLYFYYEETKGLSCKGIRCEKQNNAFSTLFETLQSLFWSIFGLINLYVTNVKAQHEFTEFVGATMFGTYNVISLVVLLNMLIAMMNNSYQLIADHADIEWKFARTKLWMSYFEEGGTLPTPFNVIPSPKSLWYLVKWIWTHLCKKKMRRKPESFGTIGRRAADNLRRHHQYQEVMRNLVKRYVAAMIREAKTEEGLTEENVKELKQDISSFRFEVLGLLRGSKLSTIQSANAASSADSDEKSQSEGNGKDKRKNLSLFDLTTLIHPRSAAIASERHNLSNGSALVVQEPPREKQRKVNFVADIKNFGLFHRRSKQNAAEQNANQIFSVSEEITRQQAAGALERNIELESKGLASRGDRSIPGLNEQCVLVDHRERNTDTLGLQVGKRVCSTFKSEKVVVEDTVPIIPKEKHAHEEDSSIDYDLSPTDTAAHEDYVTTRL

Structure (SMILES) | B-score
CCOC(=O)C1(CCc2ccccc2)CCN(Cc2ccco2)CC1 | -8 (active)
COc1ccc(CN2CCN(c3ccccc3F)CC2)c(OC)c1 | inactive
N#CC1=C(N)Oc2c(c(=O)oc3ccccc23)C1c1ccccc1OC(=O)c1cccs1 (stereo not given) | inactive
c1ccc(CCN2CCC3(CC2)OCCO3)cc1 | inactive
CN(C)CC1CCCCC1=O (stereo not given) | inactive
COC(=O)C1=C(c2cc3ccccc3s2)C[C@@H]2CC[C@H]1N2C(=O)NCc1cccc2ccccc12 | inactive
CCOC(=O)C1(Cc2ccc(Cl)cc2)CCN(C(C)CCn2cccn2)CC1 (stereo not given) | -6 (active)
CSc1ccc(C(=O)C2CCCN(Cc3ccn[nH]3)C2)cc1 (stereo not given) | inactive
COC(=O)C1=C(c2cc3ccccc3s2)C[C@@H]2CC[C@H]1N2C(=O)NCCO | -6 (active)
CC(=O)N(C1=NCCCS1)c1ccccc1F | inactive
COc1ccc(C(=O)C2CN(C)CC2C(=O)c2ccc(OC)cc2)cc1 (stereo not given) | inactive
COc1ccc(N=Cc2c(O)n(C)c(=O)[nH]c2=O)cc1 | inactive
COC(=O)C1=C(c2cc3ccccc3s2)C[C@@H]2CC[C@H]1N2C(=O)NC(C)C | inactive
CCOc1cccc(=NC2CCCCC2)c2c(C)[nH]c(C)c12 | inactive
CCC(=NCc1ccco1)c1c(O)n(Cc2ccccc2)c(=O)[nH]c1=O | inactive
OCC#CC[N+]1(CC#Cc2ccccc2)CCCC1 | inactive
CNCC(O)c1cc(F)c(OCc2ccccc2)c(OCc2ccccc2)c1F (stereo not given) | inactive
CN1CCC(OC(=O)c2cccc(F)c2)CC1 | inactive
Cc1ccc(C2CN(C)CC2C(=O)c2ccc(F)cc2)cc1 (stereo not given) | -6 (active)
O=c1[nH]c(CN2CC=C(c3ccccc3)CC2)nc2scc(-c3cccs3)c12 | inactive
